“And” between values parts separate entries of the source, which are not always exact repeats. Identical values can stand only once. Like-named read-outs stand apart in the source and are kept apart here.
Assays:
placental tissue [1] = test: Viability and functionality of placental tissue during ex vivo perfusion; set-up: species or system human
Summary of the method: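 Ex vivo perfusion of human placental cotyledons with 100 mL medium per circuit. Fetal circuit gassed with 95% N2/5% CO2, maternal with 95% air/5% CO2. […] Glucose and lactate were measured by blood gas analyser at the start and end of perfusion; β-hCG and leptin by ELISA. Values were normalized to perfusion time and cotyledon weight; Brown-Forsythe/Welch ANOVA with Dunnett's T3.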

[2] = for transfer across the placental barrier (maternal to fetal circuit): 5 µM added to maternal circuit, 360 min perfusion; for time to steady-state concentration: 5 µM in maternal circuit; for F perfusate (% found): fetal perfusate after 360 min; for F perfusate (% found) / M perfusate (% found): % of initial amount; for M perfusate (% found): maternal perfusate after 360 min; for steady-state concentration, fetal side / steady-state concentration, maternal side: % of initially analyzed concentration in the maternal sample
[3] = Fraction unbound in placental homogenate; format: in vitro ADME, human; conditions: for fraction unbound at 240 min, 2 µM: human, placental homogenate (5-fold diluted in PBS)
[4] = Perfusion system adherence test; format: in vitro ADME; conditions: % of initially analyzed concentration, 360 min, 5 µM in PM, n = 3
Summary of the method: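 No placenta in the chamber; only the maternal circuit was run, for 360 min. Test compound was dissolved directly in perfusion medium at a final 5 µM and run on its own. Quantified by U(H)PLC-MS/MS and expressed as % of the initial maternal concentration. Three independent experiments, mean ± SD.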

5-HT 1A receptors = conditions: expressed in human CHO cell membranes ref 22; cited from earlier work
serotonin transporter = conditions: expressed in murine S6 cells ref 23; cited from earlier work
[5] = test system: noradrenaline transporter; conditions: expressed in murine N1 cells ref 23; cited from earlier work
[6] = Stability of compounds in PBS, perfusion medium and placental homogenate; format: in vitro ADME, human; conditions: 360 min, 4 °C and 37 °C
placental tissue [7] = test: Histopathological evaluation of perfused placental tissue; set-up: species or system human
Summary of the method: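 Human placental tissue after ex vivo perfusion: sections taken immediately afterwards from the perfused area, the non-perfused area and the transitional area. Fixed in 4% paraformaldehyde ≥24 h, paraffin-embedded, cut at 2–3 µm. Stained with H&E, plus a modified Gram stain (Braun-Brenn) to check for bacterial contamination. Scored for intravascular thrombi, cytotrophoblast vacuolization, hydropic villous changes and villous endothelium viability, compared against non-perfused tissue.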

[8] = during 360 min, control perfusions
[9] = 5 µM, compared with antipyrine control perfusions
[10] = perfused tissue, individual experiments 1-4
[11] = perfused tissue, individual experiments 1-4, listed as Protopine

Row | Compound | transfer across the placental barrier (maternal to fetal circuit) [2] | time to steady-state concentration [2] | F perfusate (% found) [2] [%] | M perfusate (% found) [2] [%] | fraction unbound at 240 min, 2 µM [3] | adherence to perfusion equipment (compound lost) [4] | effect on placental viability and metabolic activity (glucose consumption, lactate production) (placental tissue [1]; [9]) | steady-state concentration, fetal side [2] [%] | steady-state concentration, maternal side [2] | also measured
1 | Cc1cc(=O)n(-c2ccccc2)n1C [antipyrine] | readily crossed the placental barrier | approximately 120 min | 19.8 | 22.0 | 1 | 7.4 ± 4.7% |  |  |  | leptin production (placental tissue [1]; control perfusions): 334.8 pg/g/min; β-hCG production (placental tissue [1]; control perfusions): 95.7 mU/g/min; lactate production (placental tissue [1]; [8]): 0.27 µmol/g/min; total glucose consumption (placental tissue [1]; [8]): 0.39 µmol/g/min; time to equilibrium between maternal and fetal circuits ([2]; connectivity control in perfusions with protopine): 120 to 240 min
2 | CN(C)CCCC1(c2ccc(F)cc2)OCc2cc(C#N)ccc21 (stereo not drawn) [citalopram] | crossed the human placental barrier | approximately 60 min | 6.4 | 11.4 | 0.21 ± 0.01 | 48.4% and 48.4 ± 12.9% | did not impair placental viability and metabolic activity | 11 | 22% | 
3 | CN1C(=O)CN=C(c2ccccc2)c2cc(Cl)ccc21 [diazepam] | crossed the human placental barrier | approximately 45 min |  | 7.9 |  | 54.8% and 54.8 ± 12.7% | did not impair placental viability and metabolic activity |  |  | steady-state concentration (side not specified) ([2]; % of initially analyzed concentration, slow decrease until 360 min): 24%
4 | protopine | rapidly transferred from the maternal to the fetal circuit |  | 14.0 | 23.1 |  | 20.4% and 20.4 ± 9.5% | did not impair placental viability and metabolic activity | ~20 | approximately 27% | effect on β-hCG and leptin production (placental tissue [1]; [9]): did not inhibit; effect on placental viability and metabolic activity (glucose consumption, lactate production) (placental tissue [1]; 5 µM, compared with antipyrine control perfusions, listed as Protopine): did not affect placental viability or functionality; transfer across the placental barrier (maternal to fetal circuit) ([2]; listed as Protopine): transferred from the maternal to the fetal circuit; fetal-maternal concentration ratio (FM ratio) ([2]; after 360 min, antipyrine from control perfusions): 0.75; Final recovery (% found) ([2]; sum of fetal and maternal perfusates, sampling and system adherence, 360 min): 71.4 ± 8.6%; Fraction unbound (fu,hom) ([3]; placental homogenate vs PBS, 2 µM, 240 min, 37 °C, 3 donors): 0.48 ± 0.04; ligand at 5-HT 1A receptors (5-HT 1A receptors): ligand at 5-HT 1A receptors; inhibition of serotonin transporter (serotonin transporter): inhibitor; inhibition of noradrenaline transporter [5]: inhibitor; stability in PM [6]: slightly less stable; damage of placental tissue (endothelium, vascular rupture, thrombi, trophoblast vacuolization) (placental tissue [7]; overall assessment): did not cause apparent damage of placental tissue; Thrombi in vessels of stem villi (placental tissue [7]; [10]): 0%; Thrombi in villous vessels (placental tissue [7]; [10]): 5%; Thrombi in villous vessels (placental tissue [7]; [11]): 1% and 0%; Vacuolated trophoblast in villi (placental tissue [7]; [11]): 0% and 20% and 1% (2×)
